Compound activity as filed in PubChem.
Sampled rows, rich in hits. Any-hit rate of the full collection: about 4%.
hiPSC survival: enhancers of single-cell hiPSC survival, primary screen, ATPlite luminescence | 100% = ROCK inhibitor wells, 0% = DMSO | survival enhancement, % at 20 µM | 0.044% of 360,000 active; in the data active means survival enhancement above about 18%;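 further: cells exposed to compounds for 16 hours before the ATP read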
FAS TE block: FAS thioesterase domain inhibitors, primary screen, biochemical, fluorescence intensity, uHTS; Fatty acid synthase (Homo sapiens), P49327; recombinant FAS-TE, OMFH fluorogenic substrate, fluorescence endpoint; inhibition, % at 15 µM; 0.67% of 360,000 active; AID 602261, 2012;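 active means compounds whose normalised, plate-corrected inhibition of enzyme fluorescence in the single-dose primary screen is 50% or more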
Cardio protect: cardioprotection against H2O2-induced cell death, primary screen, uHTS, H9c2 cells, ATPLite luminescence. protection from H2O2 cell death, % at 20 µM. 0.63% of 360,000 active. H9c2 cardiomyocytes, H2O2 injury protection, 2 h;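 active means compounds giving at least 50% protection of heart cells from peroxide-induced death in the single-dose screen, raw or plate-pattern-corrected value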
GRIN3A LBD mod: binders of NR3A ligand-binding domain, primary screen, biophysical, differential scanning fluorimetry, uHTS; Glutamate receptor ionotropic, NMDA 3A (GRIN3A) ligand-binding domain; NR3A LBD differential scanning fluorimetry, Tm shift; 0% = protein alone, 100% = glycine-bound protein; Tm shift relative to glycine control, % at 25 µM; 2.5% of 340,000 active; AID 1259313, 2017;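 active means melting temperature shift of at least 10% of the positive control shift, at one fixed dose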
Arr AP2 block: inhibitors of beta-arrestin/AP2 binding, primary screen, biochemical, GPCR trafficking, flow cytometry; inhibition, % at 10 µM; 0.31% of 340,000 active; beta-arrestin 1 C-terminal peptide binding to AP2 beta2-adaptin appendage (human); FITC-arrestin peptide / GST-AP2 beads; AP2 beta2 appendage carries R879A mutation;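 active means inhibition above a set limit, near 3 SD of compounds lacking own fluorescence, cut at about 54% in these data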
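System: GST-AP2 R879A bound to glutathione beads, E. coli-expressed. Also added: 50 nM FITC-arrestin peptide. Schedule: compound with beads 12 min RT, then probe 1 h RT. Signal: bead flow cytometry, FITC channel. Read-out basis: percent response.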
SENP1 FRET inh: human SENP1 catalytic domain inhibitors, primary screen, biochemical, FRET, uHTS. 0.21% of 360,000 active. recombinant SENP1 catalytic domain, CyPet-SUMO1-YPet FRET cleavage. Sentrin-specific protease 1 (Homo sapiens), Q9P0U3. inhibition, % at 10 µM;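 active means inhibition at least 30% at 10 µM, raw YFP signal under a set limit, fluorescence ratio 0.5 to 1.5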
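Compound: 10 µM single point, 0.5% DMSO; Test system: hSENP1 catalytic domain, recombinant; Timing: 50 min reaction at room temperature; Technique: FRET, CFP and YFP emission; Control set: no-enzyme wells low, DMSO-plus-enzyme wells high control.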
Numbers stand for hits; - = inactive; . = no result given.

SMILES	hiPSC survival	FAS TE block	Cardio protect	GRIN3A LBD mod	Arr AP2 block	SENP1 FRET inh
COCc1cc(/C=N\NC(=O)c2ccc(Cl)cc2)ccc1OC	-	-	-	11	-	-
CCOC(=O)C1=C(COC(=O)c2cc(OC)c(OC)c(OC)c2)NC(=O)NC1C (configuration not stated)	-	-	60	-	-	-
Cc1cccc(N2C(=O)C3C4CC(=O)C(c5ccccc54)C3C2=O)c1C (configuration not stated)	-	-	-	11	-	-
Oc1ccc(/C=N/Nc2nc(-c3ccc(Cl)cc3)cc(C(F)(F)F)n2)cc1	-	-	-	32	-	-
COc1ccc(C(C)(NC(C)=O)c2nc(-c3ccc(F)cc3OC)cs2)cc1 (configuration not stated)	-	-	-	.	.	-
Cc1c(NC(=O)CN2CCN(c3ccccc3)CC2)c(=O)n(-c2ccccc2)n1C	-	-	-	-	-	-
CC(C)(C)c1ccc(C(=O)c2c[nH]c(C(=O)NCCCn3ccnc3)c2)cc1	-	-	-	-	-	-
O=C1N(c2ccccc2)CCN1c1ccccc1	-	-	-	-	-	-
NS(=O)(=O)c1ccc(Nc2nc(-c3ccc4ccccc4c3)cs2)cc1	-	-	-	25	-	-
COCCCNC(=O)c1cc(Nc2ccc(OC)cc2OC)nc2ccccc12	-	-	-	-	-	-
Cc1cc(C(=O)N2CCCC(C)(C(=O)NS(=O)(=O)C3CC3)C2)n(C(C)(C)C)n1 (configuration not stated)	-	-	-	.	.	-
COC(=O)c1nc[nH]c1[N+](=O)[O-]	-	-	-	-	-	-
COC(=O)C[C@@H]1CC[C@@H](NS(=O)(=O)c2ccccc2OC)[C@@H](CO)O1	.	.	.	.	.	-
O=C1Cc2ccccc2C(=O)N1	-	-	.	.	.	-
Cc1onc(-c2ccccc2)c1C(=O)OCC(=O)Nc1ccc(OC(F)(F)F)cc1	-	-	-	12	-	-
CCc1c(C)nc(Nc2nc(C)c3ccc(OC)cc3n2)[nH]c1=O	-	-	66	-	-	-
OCCN1CCN(CC(O)COCc2ccc3c(c2)OCO3)CC1 (configuration not stated)	-	-	-	11	-	-
COc1cc(C2C(C#N)=C(C)NC3=C2C(=O)c2ccccc23)cc(OC)c1OC (configuration not stated)	-	-	128	-	-	-
O=C(CCn1c(=S)[nH]c2cc3c(cc2c1=O)OCO3)NCCc1ccccc1Cl	-	-	-	.	.	-
Cc1cc(N/N=C/c2c[nH]c3ccccc23)c2ccccc2n1	-	-	-	-	-	-
O=C(/C=C/Nc1cccc(F)c1)c1ccco1	-	-	-	28	-	-
COC(=O)/C=c1/s/c(=C(/C#N)C(=O)N2CCOCC2)n(-c2ccccc2)c1=O	-	-	-	-	-	-
O=C(N/N=C/c1c(Cl)[nH]c2ccccc12)c1ccc2c(c1)OCCO2	-	-	-	18	-	-
Cc1ccc2nc3n(c(=O)c2c1)-c1cc2ccccc2cc1C(=O)NC3Cc1ccc(O)cc1 (configuration not stated)	-	-	-	.	.	-
CSc1cccc(NC(=O)NCc2cccc(CNC(=O)Nc3cccc(SC)c3)c2)c1	-	-	-	16	-	-
SMILES	hiPSC survival	FAS TE block	Cardio protect	GRIN3A LBD mod	Arr AP2 block	SENP1 FRET inh
CNc1cncc(-c2cccc(C(=O)NCCN(C)C)c2)n1	-	-	-	.	.	-
O=c1[nH]c2ccc(S(=O)(=O)N3CCN(Cc4ccccc4)CC3)cc2[nH]c1=O	-	-	-	11	-	-
CCC(CC)C(=O)N(C)c1c(C)nc2c(OCC3CCCCC3)cccn12	-	-	-	.	.	-
CN(Cc1ccc(F)cc1)C(=O)c1ccc(NS(=O)(=O)c2ccccc2)cc1	-	-	-	13	-	-
Cc1c(C(=O)Nc2ccccc2)sc2nc(-c3ccccc3)cn12	-	-	-	26	-	-
CSC1=NC2(CC(c3ccccc3)Oc3cc(O)ccc32)CC(C)(C)N1 (configuration not stated)	-	-	-	10.8	-	-
Cc1ccc(C(=O)NC(=S)c2c(C)cc3ccccn23)cc1	-	-	-	.	.	-
CCn1c(SCC(=O)Nc2ccc(NC(=O)c3cccs3)cc2)nnc1-c1cccnc1	-	-	-	21	-	-
Cn1c(=O)n(CCc2ccccc2)c(=O)c2c1nc1n2CCN1Cc1ccco1	-	-	98	-	-	-
CSCCNC(=O)C1(C)CCN1C(=O)c1ccc(C(C)(C)C)cc1 (configuration not stated)	-	-	-	.	.	-
CSc1nc(Oc2ccccc2)c2sccc2n1	-	-	-	-	-	-
Fc1ccccc1-c1ccc(/C=N/Nc2nc3ccccc3[nH]2)o1	-	-	-	21	-	-
Cc1cc2nc(-c3ccccc3)c(Cc3ccccc3)n2c(C)c1Br	-	-	-	.	.	-
CN(CC(=O)Nc1ccccc1Br)C(=O)c1cccnc1Nc1cccc(C(F)(F)F)c1	-	-	-	15	-	-
COCCn1c(=NC(=O)c2sc3ccccc3c2Cl)sc2cc(S(N)(=O)=O)ccc21	-	-	-	23	-	-
CCOC(=O)N(C)c1c(CC)nc2c(OCc3ccc(Cl)cc3)cccn12	-	-	-	.	.	-
CC(C)CCNC(=O)c1cn(C)c2ccc(S(=O)(=O)N3CCCC3)cc2c1=O	-	-	-	-	-	-
Nc1ccc2c(c1)[nH]c(=O)c1cc(N)ccc12	-	-	-	.	.	-
COc1ccc(-c2cc(NC=O)c3ncc(-c4ccc(OC)c(OC)c4)n3c2)cc1OC	-	-	-	.	.	-
